Results on five compounds are retold here after article PMC6028938 (Neurobiology of disease, 2018).

Series [1] deals with T1, PKA CαM120A (Mus musculus, UniProt P05132, M121A). Description: Atxn1 2Q/2Q. The class given is cell-based.
Series [2] deals with T1, PKA CαM120A. The format is biochemical.
The conditions of series [3]: mice, delivered in drinking water or by IP injection; cited from earlier work.
In the next series the target is CαM120A (Mus musculus, UniProt P05132, M121A). Description: 1-NM-PP1 delivered in vivo. The note with it: cage drinking water or intra-cerebro-ventricular injections, data not shown.
The next series concerns the target PKA. The note with it: cited from earlier work.
For another series, the system named is mice. The note with it: mouse.
The subject of the next series is Atxn1[66Q] and Atxn1[2Q]. Description: GSK690693 treatment in Atxn1 66Q/2Q cerebellar slice cultures. The note with it: 10 μM. The format is cell-based, mouse.
For another series, the system named is endogenous human ATXN1. The series can be described thus: SCA1 patient iPSC-derived neuronal cells, western blot of ATXN1. The class given is cell-based. The following applies: 10 μM, two-day treatment. A digest of the protocol:
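NPCs differentiated 7 days in DMEM/F12 with 100 ng/ml FGF8, 200 ng/mL SHH and 1:100 N2; β-III tubulin-stained. Treated 2 days with 10 μM test compound, lysed in Tris-Triton buffer. Western blot: MoAb-17 (1 ng/μl) for pS776, 11750 for total ATXN1, GAPDH-normalised.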

The next series relates to MSK. The following applies: read-out: IC50 as MSK inhibitor; cited from earlier work.
In series [4] the test system is RFP-ATXN1[82Q] in DAOY cells. Description: Live cell imaging of DAOY cells stably expressing RFP-ATXN1[82Q]. The class given is cell-based, human. A digest of the protocol:
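DAOY cells stably carrying RFP-ATXN1[82Q]-IRES-YFP, grown on 35 mm plates and moved to imaging chambers heated to 37 °C. At time zero, 10 nM test compound or DMSO vehicle was added. Brightfield and RFP images were taken every 2 minutes on an inverted fluorescence microscope.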

A further series deals with PKA pathway. The note with it: postnatal day 7 ATXN1[82Q] mouse cerebellar slices; cited from earlier work.
The mark [5] stands for this setting: 20 μM 1-NM-PP1, three-day incubation, vs no treatment or DMSO.
[6] abbreviates: one day of exposure, P10 slices.

Structures are written as SMILES.

For `CC(C)(C)n1nc(Cc2cccc3ccccc23)c2c(N)ncnc21` [1-NM-PP1], on PKA CαM120A [1] (setting [5]), the “level of Atxn1[2Q] protein” value is listed as “failed to affect” and the “phosphorylation of pan-PKA substrates” value is “failed to affect”. Besides, the “inhibition of S776 phosphorylation” value against PKA CαM120A [2] (10 μM 1-NM-PP1, the highest dose tested) is given as “Subtle inhibition”. For the same compound, the “blood brain barrier crossing” value in [3] was “cross the blood brain barrier”. Moreover, the “inhibition of CαM120A in vivo” value at CαM120A was “failed”.

Regarding `CCn1c(-c2nonc2N)nc2c(C#CC(C)(C)O)ncc(OC[C@H]3CCCNC3)c21` [GSK690693, 4-[2-(4-Amino-1,2,5-oxadiazol-3-yl)-1-ethyl-7-[(3S)-3-piperidinylmethoxy)-1H-imidazo[4,5-c]pyridin-4-yl]-2-methyl-3-butyn-2-ol], the “IC50s for AGC kinase family members including PKA (in words)” value at PKA is “nanomolar”. In addition, at PKA CαM120A [1] (10 μM GSK690693, two days), the “amount of Atxn1[2Q] protein” value was “significantly decreased”. The pan-PKA substrate phosphorylation entry on PKA CαM120A [1] (10 μM GSK690693, two days) is “dramatically decreased”. Besides, the “concentration that blocks ATXN1[30Q]-S776 phosphorylation” value at PKA CαM120A [2] (Cα M120A cerebellar extracts as kinase source) is no more than 10 nM. Besides, the toxicity in vivo result in the series on mice is recorded as “very toxic with treated mice having seizures”. Also, in the series on Atxn1[66Q] and Atxn1[2Q] (by 5 days of treatment), the “S776 phosphorylation status (MoAB-17 blot)” value is on record as “decrease in pS776”. The “phosphorylation of other cerebellar proteins with PKA consensus site RRX(S/T) (pan-PKA substrates antibody)” value in the series on Atxn1[66Q] and Atxn1[2Q] (by one day of treatment) was “Inhibition”. Moreover, the “reduction of Atxn1[2Q] level” value was determined as 68% with Atxn1[66Q] and Atxn1[2Q] (five days); 22% in the series on Atxn1[66Q] and Atxn1[2Q] (setting [6]); 54% in the series with Atxn1[66Q] and Atxn1[2Q] (three days). Moreover, the “reduction of Atxn1[66Q] level” value came out at 70% with Atxn1[66Q] and Atxn1[2Q] (five days); 29% in the series on Atxn1[66Q] and Atxn1[2Q] (setting [6]); 56% with Atxn1[66Q] and Atxn1[2Q] (three days). Besides, the “reduction of endogenous ATXN1 levels” value with endogenous human ATXN1 amounted to 44%.

A word on the IC50: it is the point on the concentration scale where inhibition reaches its midpoint. For the compound `CCn1c(-c2nonc2N)nc2cncc(CNC3CCNCC3)c21` [SB-747651A], the “inhibitory activity towards PKA relative to MSK (less)” value in the series on PKA is “approximately 10 fold”. Also, the IC50 in the series on MSK is 11 nM.

As for `CN[C@@H]1C[C@H]2O[C@@](C)([C@@H]1OC)n1c3ccccc3c3c4c(c5c6ccccc6n2c5c31)C(=O)NC4` [Staurosporine], the “RFP-ATXN1[82Q] signal” value in [4] (10 nM staurosporine, as early as two minutes post-treatment, continued to decrease out to six minutes, 37 °C) is reported as “substantially diminished”. Moreover, in series [4] (after four minutes of exposure to staurosporine), the “fluorescently tagged ATXN1[82Q] detectability” value is given as “no longer detectable”.

As to `C=C[C@@]1(C)CC(=O)[C@]2(O)[C@@]3(C)[C@@H](O)CCC(C)(C)[C@@H]3[C@H](O)[C@H](OC(C)=O)[C@@]2(C)O1` [forskolin], in the series with PKA pathway, the “dendritic morphology of cerebellar slices” value is “enhanced dendritic morphological abnormalities”.
